Data taken from ChEMBL document CHEMBL1821701, “Stereochemical analysis of leubethanol, an anti-TB-active serrulatane, from Leucophyllum frutescens” (2011).
Values after ≈ are worked out from the molar mass of the structure shown.

Key:
Format in all cases: functional
[1] = test system: Mycobacterium tuberculosis; assay: Antitubercular activity against multidrug-resistant Mycobacterium tuberculosis CIBIN/UMF15:99 isolate by microplate Alamar blue assay
Method in brief: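 Modified microplate Alamar Blue assay. H37Rv ATCC 27294 is susceptible to streptomycin, isoniazid, rifampin, ethambutol and pyrazinamide. Clinical isolate CIBIN/UMF15:99 is resistant to the same five drugs. Test stocks were 2 mg/mL in 20% DMSO in Middlebrook 7H9 broth, filter-sterilized. Final concentrations ran from 100 to 0.78 µg/mL. Read-out was MIC, at least in triplicate.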

[2] = test system: Mycobacterium tuberculosis; assay: Antitubercular activity against multidrug-resistant Mycobacterium tuberculosis CIBIN/UMF15:99 isolate by microplate Alamar blue assay relative to streptomycin
[3] = test system: Mycobacterium tuberculosis; assay: Antitubercular activity against multidrug-resistant Mycobacterium tuberculosis CIBIN/UMF15:99 isolate by microplate Alamar blue assay relative to rifampin

SMILES: CC[C@@H](CO)NCCN[C@@H](CC)CO [ETHAMBUTOL]
- MIC [1]: 8 µg/mL (≈ 39.2 µM)

SMILES: CC(C)=CCC[C@H](C)[C@@H]1CC[C@@H](C)c2c(O)cc(C)cc21 [LEUBETHANOL]
- Ratio [2]: 16
- MIC [1]: 6.3 µg/mL (≈ 22 µM)
- Ratio [3]: 16

SMILES: NNC(=O)c1ccncc1 [ISONIAZID]
- MIC [1]: 3.1 µg/mL (≈ 22.6 µM)

SMILES: CN[C@@H]1[C@H](O[C@H]2[C@H](O[C@H]3[C@H](O)[C@@H](O)[C@H](N=C(N)N)[C@@H](O)[C@@H]3N=C(N)N)O[C@@H](C)[C@]2(O)C=O)O[C@@H](CO)[C@H](O)[C@H]1O [STREPTOMYCIN]
- MIC [1]: > 100 µg/mL

SMILES: CO[C@H]1/C=C/O[C@@]2(C)Oc3c(C)c(O)c4c(O)c(c(/C=N/N5CCN(C)CC5)c(O)c4c3C2=O)NC(=O)/C(C)=C\C=C\[C@H](C)[C@H](O)[C@@H](C)[C@@H](O)[C@@H](C)[C@H](OC(C)=O)[C@@H]1C [RIFAMPIN]
- MIC [1]: > 100 µg/mL
